Data reported in paper PMC8606101 (The Biochemical journal, 2017).
Entries after “also recorded” stand apart in the source; their conditions may differ. Like-named read-outs stand apart in the source and are kept apart here.

Legend:
[1] = target: T1, ADAM9 (Mus musculus, UniProt Q61072); assay type: cell-based; settings: for dose dependence of inhibition of ADAM9-dependent release of EphB4-AP: titration; for stimulation of ADAM9-dependent shedding of EphB4-AP: 20 ng/ml PMA, 100 μM PV or 2.5 μM IO, 30 minutes
T1 sequence (Q61072 30-845): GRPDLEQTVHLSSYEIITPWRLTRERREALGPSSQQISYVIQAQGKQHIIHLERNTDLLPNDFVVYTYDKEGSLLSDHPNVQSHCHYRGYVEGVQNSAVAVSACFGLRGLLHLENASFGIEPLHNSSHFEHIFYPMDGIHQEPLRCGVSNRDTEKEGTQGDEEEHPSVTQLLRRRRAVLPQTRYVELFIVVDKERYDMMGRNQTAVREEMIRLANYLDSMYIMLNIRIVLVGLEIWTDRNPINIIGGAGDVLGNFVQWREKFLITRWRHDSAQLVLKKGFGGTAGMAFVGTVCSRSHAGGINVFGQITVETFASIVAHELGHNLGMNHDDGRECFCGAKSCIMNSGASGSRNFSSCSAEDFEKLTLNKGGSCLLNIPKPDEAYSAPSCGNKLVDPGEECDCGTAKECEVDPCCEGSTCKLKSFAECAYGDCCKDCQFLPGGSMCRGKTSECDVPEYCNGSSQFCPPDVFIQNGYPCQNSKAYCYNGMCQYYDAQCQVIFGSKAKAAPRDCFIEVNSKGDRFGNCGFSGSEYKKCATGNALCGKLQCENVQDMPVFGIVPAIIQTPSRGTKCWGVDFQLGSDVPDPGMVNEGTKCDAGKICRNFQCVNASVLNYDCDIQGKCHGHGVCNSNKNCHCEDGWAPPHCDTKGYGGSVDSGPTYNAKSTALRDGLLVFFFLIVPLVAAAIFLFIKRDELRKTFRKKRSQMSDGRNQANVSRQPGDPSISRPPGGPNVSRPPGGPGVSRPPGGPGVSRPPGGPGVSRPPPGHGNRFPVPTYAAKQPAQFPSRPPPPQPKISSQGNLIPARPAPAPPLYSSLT

[2] = test system: ADAM10; settings: cited from earlier work; for IC50: read-out: Potency (IC50/inhibition constant) ADAM10, cell-based
[3] = target: T2, ADAM10 (Mus musculus, UniProt O35598); experiment: ADAM10-dependent shedding of BTC-AP in wild type mEFs; assay type: cell-based; settings: WT mEFs, Supplementary Figure 2
T2 sequence (O35598 215-749): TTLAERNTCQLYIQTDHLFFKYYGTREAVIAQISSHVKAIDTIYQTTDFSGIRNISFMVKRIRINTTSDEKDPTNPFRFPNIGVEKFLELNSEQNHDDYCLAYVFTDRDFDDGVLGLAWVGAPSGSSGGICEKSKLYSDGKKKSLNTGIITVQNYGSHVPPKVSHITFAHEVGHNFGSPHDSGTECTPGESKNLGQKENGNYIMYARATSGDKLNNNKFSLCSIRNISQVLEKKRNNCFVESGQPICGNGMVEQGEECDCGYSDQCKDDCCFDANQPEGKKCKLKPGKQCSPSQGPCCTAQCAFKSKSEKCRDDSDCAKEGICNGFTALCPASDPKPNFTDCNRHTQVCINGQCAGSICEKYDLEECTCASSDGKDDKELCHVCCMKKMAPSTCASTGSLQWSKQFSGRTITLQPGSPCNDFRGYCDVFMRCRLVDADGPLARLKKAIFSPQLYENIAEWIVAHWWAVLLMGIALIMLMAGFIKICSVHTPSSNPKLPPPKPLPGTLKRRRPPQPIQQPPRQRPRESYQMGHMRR
Summary of the method: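 Wild-type mEFs were transiently transfected with AP-tagged betacellulin using Lipofectamine2000. Cells were washed 1 h in OptiMEM, then given fresh OptiMEM with or without test compound for 30 min to 2 h. AP activity was measured colorimetrically in supernatant and lysate from three identical wells. Shedding = supernatant AP / (lysate + supernatant AP).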

[4] = test system: recombinant soluble ADAM9; settings: cited from earlier work; for Ki: read-out: Ki recombinant soluble ADAM9; for inhibition of recombinantly expressed ADAM9: concentrations up to 200 nM
[5] = test system: ADAM17; settings: 1 μM; cited from earlier work
[6] = test system: ADAM12; settings: read-out: Potency (IC50/inhibition constant) ADAM12, cell-based; cited from earlier work
[7] = test system: EphB4-AP background shedding; experiment: Basal/background EphB4-AP shedding in cells expressing inactive ADAM9 E>A; assay type: cell-based, mouse; settings: for effect on EphB4-AP shedding in the absence of active A9 (EA9 cells): 20 ng/ml PMA, 100 μM PV or 2.5 μM IO, 30 minutes
Summary of the method: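 Adam10/17-/- mEFs were co-transfected (Lipofectamine2000) with ADAM9 E>A plasmid (1.5 µg per 6-well well) and EphB4-AP (1 µg). After a 1 h OptiMEM wash, cells were held in fresh OptiMEM ± stimuli or inhibitor. Times were 30 min for stimuli (pervanadate freshly made from vanadate + H2O2) and 2 h for inhibitors. Readout was colorimetric AP in supernatant/(lysate+supernatant), as fold over untreated cells; mean ± SEM, ≥3 experiments, Dunnett's test.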

[8] = test system: ADAM15; settings: read-out: Potency (IC50/inhibition constant) ADAM15, cell-based; cited from earlier work

CNC(=O)[C@H](Cc1ccccc1)NC(=O)[C@H](CC(C)C)[C@H](CSc1cccs1)C(=O)NO [Batimastat/BB94, Batimastat]
IC50 [1]: 50 nM
IC50 [2]: ~200 nM

CNC(=O)[C@@H](NC(=O)[C@H](CCCc1ccccc1)[C@H](C)N(O)C=O)C(C)(C)C [GI254023X]
effect on ADAM9-mediated shedding of EphB4-AP ([1]; concentrations of up to 10 μM, Adam10/17−/− mEFs): did not block
effect on ADAM9-dependent processing of EphB4-AP ([1]; concentrations up to 5 μM): did not block
lowest concentration inhibiting shedding of the ADAM10 substrate betacellulin-AP [3]: 0.04 µM
IC50 ([4]; read-out: IC50 soluble ADAM9, biochemical assays): 280 ± 110 nM
block of ADAM10 in cell-based assays ([2]; 1 μM): blocks ADAM10
block of ADAM17 in cell-based assays [5]: not ADAM17

CNC(=O)[C@H](Cc1c[nH]c2ccccc12)NC(=O)[C@@H](CC(=O)NO)CC(C)C [GM6001]
IC50 [1]: 720 nM
dose dependence of inhibition of ADAM9-dependent release of EphB4-AP ([1]; Adam10/17−/− mEFs, 2 hours): dose-dependent manner
IC50 [6]: 5930 nM

CNC(=O)[C@@H](NC(=O)[C@H](CC(C)C)[C@H](O)C(=O)NO)C(C)(C)C [Marimastat]
IC50 [1]: 130 nM
dose dependence of inhibition of ADAM9-dependent release of EphB4-AP ([1]; Adam10/17−/− mEFs, 2 hours): dose-dependent manner
Ki ([4]; biochemical assays): 274 nM

CCCCCCCCCCCCCC(=O)O[C@@H]1[C@@H](C)[C@@]2(O)[C@@H](C=C(CO)C[C@]3(O)C(=O)C(C)=C[C@@H]23)[C@@H]2C(C)(C)[C@]12OC(C)=O [PMA, phorbol-12 myristate 13-acetate]
stimulation of ADAM9-dependent shedding of EphB4-AP ([1]; Adam10/17−/− mEFs): did not enhance
effect on EphB4-AP shedding in the absence of active A9 (EA9 cells) [7]: had no effect

CC(C)C[C@H](CC(=O)NO)C(=O)N[C@H](C(=O)N[C@@H](C)C(=O)NCCN)C(C)(C)C [TAPI-2]
dose dependence of inhibition of ADAM9-dependent release of EphB4-AP ([1]; Adam10/17−/− mEFs, 2 hours): dose-dependent manner
Ki ([4]; biochemical assays): 17 nM

C[C@H](CCC(=O)O)C[C@H](C)C[C@H](C)C(=O)/C=C(\O)[C@H](C)C[C@H](C)C/C=C/[C@@H](C)[C@@H](O)[C@@H](C)[C@@H](O)C[C@@H]1CC[C@@](C)([C@H]2CC[C@@](C)([C@@H](C)O)O2)O1 [ionomycin]
stimulation of ADAM9-dependent shedding of EphB4-AP ([1]; Adam10/17−/− mEFs): not responsive
effect on EphB4-AP shedding in the absence of active A9 (EA9 cells) [7]: had no effect

GW280264X
lowest concentration effectively inhibiting ADAM9 activity ([1]; increasing inhibition between 1 and 10 μM): 0.5 µM

TIMP-1: tissue inhibitor of metalloproteinases 1
effect on ADAM9-dependent increase in EphB4-AP shedding ([1]; concentrations up to 20 nM, Adam10/17−/− mEFs, 2 hours): not significantly affected; also recorded: did not affect
effect on EphB4 background shedding in EA9 expressing cells ([7]; up to 20 nM, Adam10/17−/− mEFs, 2 hours): no significant effect
inhibition of recombinantly expressed ADAM9 [4]: not inhibited
IC50 [2]: < 1 nM

pervanadate
stimulation of ADAM9-dependent shedding of EphB4-AP ([1]; Adam10/17−/− mEFs): not responsive
effect on EphB4-AP shedding in the absence of active A9 (EA9 cells) [7]: had no effect

B1: TIMP-3: tissue inhibitor of metalloproteinases 3 (protein, UniProt P35625 24-211, looked up)
Metalloproteinase inhibitor 3: CTCSPSHPQDAFCNSDIVIRAKVVGKKLVKEGPFGTLVYTIKQMKMYRGFTKMPHVQYIHTEASESLCGLKLEVNKYQYLLTGRVYDGKMYTGLCNFVERWDQLTLSQRKGLNYRYHLGCNCKIKSCYYLPCFVTSKNECLWTDMLSNFGYPGYQSKHYACIRQKGGYCSWYRGWAPPDKSIINATDP
reduction of the activity of ADAM9 ([1]; 10 nM): 40-50%
effect on ADAM9-dependent EphB4-AP shedding ([1]; 10 nM, Adam10/17−/− mEFs, 2 hours): inhibited ADAM9 partially; also recorded: partially blocked
reduction of the activity of ADAM9 ([1]; 20 nM): 75%
effect on ADAM9-dependent EphB4-AP shedding ([1]; 20 nM, Adam10/17−/− mEFs, 2 hours): strongly
inhibition of recombinantly expressed ADAM9 [4]: not inhibited
IC50 [2]: < 1 nM
IC50 [8]: ~20 nM
